In ChEMBL document CHEMBL4725336, “Anti-cancer potential of (1,2-dihydronaphtho[2,1-b]furan-2-yl)methanone derivatives” (Bioorg Med Chem Lett, 2020):
The source made the active and inactive calls. The rule behind the calls is not given here.

Legend:
[1] = Selectivity index, ratio of LD50 for human WI-38 cells to LD50 for human MDA-MB-231 cells assessed as inhibition of cell proliferation by MTT assay; format: toxicity; settings: WI-38 cells and MDA-MB-231 cells, read-out: Selectivity Index
[2] = Cytotoxicity against human WI-38 cells assessed as inhibition of cell proliferation by MTT assay; format: cell-based; settings: read-out: LD50 (the source's name)
Summary of the method: (§1)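 MTT proliferation assay; cells exposed to compounds across 0-50 μM; LD50 derived from dose-dependent survival. Triple-negative MDA-MB-468, MDA-MB-231 and 4T1, ER+/PR+ MCF-7, and non-cancerous lung fibroblast WI-38 tested.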

[3] = test system: MCF7; assay: Antiproliferative activity against human MCF7 cells assessed as inhibition of cell proliferation by MTT assay; format: functional; settings: read-out: LD50 (the source's name); summary of the method: as §1
[4] = test system: MDA-MB-468; assay: Antiproliferative activity against human MDA-MB-468 cells assessed as inhibition of cell proliferation by MTT assay; format: functional; settings: read-out: LD50 (the source's name); summary of the method: as §1
[5] = Selectivity index, ratio of LD50 for human WI-38 cells to LD50 for mouse 4T1 cells assessed as inhibition of cell proliferation by MTT assay
Summary of the method: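 Selectivity index computed as MTT-derived LD50 in non-cancerous WI-38 lung fibroblasts divided by LD50 in the cancer line (cells exposed to 0-50 μM).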

[6] = test system: 4T1; assay: Antiproliferative activity against mouse 4T1 cells assessed as inhibition of cell proliferation by MTT assay; format: functional; settings: read-out: LD50 (the source's name); summary of the method: as §1
[7] = test system: MDA-MB-231; assay: Antiproliferative activity against human MDA-MB-231 cells assessed as inhibition of cell proliferation by MTT assay; format: functional; settings: read-out: LD50 (the source's name); summary of the method: as §1
[8] = Selectivity index, ratio of LD50 for human WI-38 cells to LD50 for human MCF7 cells assessed as inhibition of cell proliferation by MTT assay; format: toxicity; settings: WI-38 cells and MCF7 cells, read-out: Selectivity Index
Summary of the method: (§2)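 MTT proliferation assay on cells treated with 0–50 μM. LD50 was derived for each cell line, and the selectivity index was calculated as WI-38 LD50 divided by cancer-cell LD50.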

[9] = Selectivity index, ratio of LD50 for human WI-38 cells to LD50 for human MDA-MB-468 cells assessed as inhibition of cell proliferation by MTT assay; format: toxicity; settings: WI-38 cells and MDA-MB-468 cells, read-out: Selectivity Index; summary of the method: as §2
[10] = test system: WI-38; assay: Induction of apoptosis in human WI-38 cells assessed as increase in cleaved caspase-3 expression at 10 to 30 uM by Western blot analysis; format: cell-based; settings: wi-38, 30 µM, dose 10-30 µM
[11] = test system: MCF7; assay: Induction of apoptosis in human MCF7 cells at 30 uM measured after 24 hrs by annexinV-FITC/propidium iodide staining based flow cytometry analysis relative to control; format: functional
Summary of the method: (§3)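 Cells were treated with 0, 10, 20 and 30 μM for 24 h, then stained with Annexin V-FITC/PI. Apoptotic cells were quantified by flow cytometry from dot plots against untreated cells.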

[12] = test system: MDA-MB-468; assay: Induction of mitochondrial ROS production in human MDA-MB-468 cells at 10 to 30 uM by MitoSox red dye based spectrofluorimetric analysis; format: functional, cell-based; settings: dose microM 10-30
Summary of the method: (§4)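 Cells were treated at 10, 20 and 30 μM and stained with MitoSOX Red. Red fluorescence from oxidized product was imaged and its intensity measured spectroscopically. Mean of three experiments ±SD.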

[13] = test system: MDA-MB-468; assay: Induction of DNA damage in human MDA-MB-468 cells assessed as tail length at 30 uM measured after 24 hrs by comet assay; format: functional
Summary of the method: (§5)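 Cells given 0, 10, 20 and 30 μM; DNA strand breaks were assessed by single-cell gel electrophoresis (comet assay). Fragmented DNA migrates toward the anode, and tail length was measured against untreated cells.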

[14] = test system: MDA-MB-468; assay: Induction of apoptosis in human MDA-MB-468 cells assessed as activation of caspase-3 cleavage at 10 to 30 uM by Western blot analysis; format: functional, cell-based; settings: dose microM 10-30
Summary of the method: (§6)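 MDA-MB-468 cells were treated with 10, 20 and 30 μM. Bcl2, Bax, cleaved caspase-3, p53 and pBad were probed by Western blot, and band expression was quantified.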

[15] = test system: MDA-MB-468; assay: Induction of apoptosis in human MDA-MB-468 cells assessed as increase in p53 expression at 10 to 30 uM by Western blot analysis; format: functional, cell-based; settings: dose microM 10-30; summary of the method: as §6
[16] = test system: MDA-MB-468; assay: Induction of mitochondrial membrane potential loss in human MDA-MB-468 cells at 10 to 30 uM by JC-1 staining based analysis; format: functional, cell-based; settings: dose microM 10-30, TDE = time-dependent effect
Summary of the method: (§7)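 Cells were given 10, 20 and 30 μM and stained with JC-1. Mitochondrial membrane potential change was read as the shift from red to green fluorescence, i.e. the red/green ratio, across concentration and time.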

[17] = test system: MDA-MB-468; assay: Induction of apoptosis in human MDA-MB-468 cells assessed as increase in BAX/Bcl2 expression ratio at 10 to 30 uM by Western blot analysis; format: functional, cell-based; settings: dose microM 10-30; summary of the method: as §6
[18] = test system: MCF7; assay: Induction of apoptosis in human MCF7 cells measured after 24 hrs by annexinV-FITC/propidium iodide staining based flow cytometry analysis; format: functional, cell-based; settings: dose microM 10-30, time 24.0 hrs; summary of the method: as §3
[19] = test system: WI-38; assay: Induction of ROS generation in human WI-38 cells assessed as increase in fluorescence intensity at 10 to 30 uM after 12 hrs by DCFDA staining based microscopy analysis; format: cell-based; settings: wi-38, 12 h, dose 10-30 µM
Summary of the method: (§8)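 Cells were exposed to 0, 10, 20 or 30 μM for 12 h, then stained with DCFDA (100 μM) for 30 min. Green fluorescence was imaged by microscopy and intensity was also read spectrophotometrically. Data are the mean of three experiments ±SD.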

[20] = test system: MCF7; assay: Induction of mitochondrial membrane potential loss in human MCF7 cells by JC-1 staining based analysis; format: functional, cell-based; settings: dose microM 10-30; summary of the method: as §7
[21] = test system: MDA-MB-468; assay: Induction of mitochondrial membrane potential loss in human MDA-MB-468 cells by JC-1 staining based analysis; format: functional, cell-based; settings: dose microM 10-30; summary of the method: as §7
[22] = test system: MDA-MB-468; assay: Induction of ROS generation in human MDA-MB-468 cells assessed as increase in fluorescence intensity after 12 hrs by DCFDA staining based microscopy analysis; format: functional, cell-based; settings: dose microM 10-30, time 12.0 hrs; summary of the method: as §8
[23] = test system: MDA-MB-468; assay: Induction of apoptosis in human MDA-MB-468 cells measured after 24 hrs by annexinV-FITC/propidium iodide staining based flow cytometry analysis; format: functional, cell-based; settings: dose microM 10-30, time 24.0 hrs; summary of the method: as §3
[24] = test system: MCF7; assay: Induction of mitochondrial ROS production in human MCF7 cells at 10 to 30 uM by MitoSox red dye based spectrofluorimetric analysis; format: functional, cell-based; settings: dose microM 10-30; summary of the method: as §4
[25] = test system: MCF7; assay: Induction of ROS generation in human MCF7 cells assessed as increase in fluorescence intensity after 12 hrs by DCFDA staining based microscopy analysis; format: functional, cell-based; settings: dose microM 10-30, time 12.0 hrs; summary of the method: as §8
[26] = test system: MDA-MB-468; assay: Induction of ROS generation in human MDA-MB-468 cells assessed as increase in fluorescence intensity at 10 to 30 uM after 12 hrs in presence of ROS scavenger NAC by DCFDA staining based microscopy analysis; format: functional, cell-based; settings: dose microM 10-30, time 12.0 hrs
Summary of the method: (§9)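 Cells were pre-treated with 10 mM N-acetyl cysteine (ROS scavenger), then given 10, 20 or 30 μM for 12 h. They were stained with 100 μM DCFDA for 30 min and read by fluorescence microscopy and spectrophotometric intensity. Three experiments, mean ±SD.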

[27] = test system: WI-38; assay: Induction of apoptosis in human WI-38 cells at 10 to 30 uM measured after 24 hrs by annexinV-FITC/propidium iodide staining based flow cytometry analysis; format: cell-based; settings: wi-38, 24 h, dose 10-30 µM; summary of the method: as §3
[28] = test system: WI-38; assay: Induction of mitochondrial membrane potential loss in human WI-38 cells at 10 to 30 uM by JC-1 staining based analysis; format: cell-based; settings: wi-38, 30 µM, dose 10-30 µM; summary of the method: as §7
[29] = test system: MDA-MB-468; assay: Induction of apoptosis in human MDA-MB-468 cells assessed as increase in cleaved caspase-3 expression at 10 to 30 uM in presence of pan-caspase inhibitor z-VAD-FMK by Western blot analysis; format: functional, cell-based; settings: dose microM 10-30
Summary of the method: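 MDA-MB-468 cells were exposed to the caspase inhibitor Z-VAD-FMK, then treated with 10, 20 or 30 μM. Cleaved caspase-3 was detected by Western blot and quantified.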

[30] = test system: MDA-MB-468; assay: Induction of apoptosis in human MDA-MB-468 cells assessed as decrease in pBad expression at 10 to 30 uM by Western blot analysis; format: functional, cell-based; settings: dose microM 10-30; summary of the method: as §6
[31] = test system: MDA-MB-468; assay: Induction of apoptosis in human MDA-MB-468 cells at 30 uM measured after 24 hrs by annexinV-FITC/propidium iodide staining based flow cytometry analysis relative to control; format: functional; summary of the method: as §3
[32] = test system: MCF7; assay: Induction of ROS generation in human MCF7 cells assessed as increase in fluorescence intensity at 10 to 30 uM after 12 hrs in presence of ROS scavenger NAC by DCFDA staining based microscopy analysis; format: functional, cell-based; settings: dose microM 10-30, time 12.0 hrs; summary of the method: as §9
[33] = test system: MDA-MB-468; assay: Induction of DNA damage in human MDA-MB-468 cells assessed as tail length at 20 uM measured after 24 hrs by comet assay; format: functional; summary of the method: as §5
[34] = test system: MCF7; assay: Induction of mitochondrial membrane potential loss in human MCF7 cells at 10 to 30 uM by JC-1 staining based analysis; format: functional, cell-based; settings: dose microM 10-30, TDE = time-dependent effect; summary of the method: as §7
[35] = test system: MDA-MB-468; assay: Induction of apoptosis in human MDA-MB-468 cells assessed as decrease in Bcl2 expression at 10 to 30 uM by Western blot analysis; format: functional, cell-based; settings: dose microM 10-30; summary of the method: as §6

O=C(c1ccc(Br)cc1)[C@@H]1Cc2c(ccc3ccccc23)O1
selectivity ratio [1]: 2.43 | CC50 [2]: 56 µM | CC50 [3]: 21 µM | CC50 [4]: 18 µM | Selectivity Index [5]: 2.24 | CC50 [6]: 25 µM | CC50 [7]: 23 µM | selectivity ratio [8]: 2.66 | selectivity ratio [9]: 3.11

O=C(c1ccccc1)[C@H]1Oc2ccc3ccccc3c2[C@@H]1c1ccccc1
CC50 [2]: 89 µM | CC50 [3]: 68 µM | CC50 [4]: 72 µM | selectivity ratio [8]: 1.3 | selectivity ratio [9]: 1.24

O=C(c1ccccc1)[C@H]1Oc2ccc3cc(Br)ccc3c2[C@@H]1c1ccccc1
selectivity ratio [1]: 2.36 | CC50 [2]: 52 µM | CC50 [3]: 19 µM | CC50 [4]: 18 µM | Selectivity Index [5]: 2.16 | CC50 [6]: 24 µM | CC50 [7]: 22 µM | selectivity ratio [8]: 2.74 | selectivity ratio [9]: 2.89

Cc1ccc(C(=O)[C@@H]2Cc3c(ccc4ccccc34)O2)cc1
selectivity ratio [1]: 3.05 | CC50 [2]: 58 µM | Activity [10]: Non-Toxic | CC50 [3]: 17 µM | Activity [11]: 61% | Activity [12]: Active | Activity [13]: 63 µm | CC50 [4]: 15 µM | Activity [14]: Active | Activity [15]: Active | Selectivity Index [5]: 2.76 | Activity [16]: Tde | Activity [17]: Active | Activity [18]: Dose-dependent effect | Activity [19]: Non-Toxic | Activity [20]: Dose-dependent effect | Activity [21]: Dose-dependent effect | CC50 [6]: 21 µM | Activity [22]: Dose-dependent effect | Activity [23]: Dose-dependent effect | CC50 [7]: 19 µM | Activity [24]: Active | selectivity ratio [8]: 3.41 | Activity [25]: Dose-dependent effect | Activity [26]: inactive | Activity [27]: Non-Toxic | Activity [28]: Non-Toxic | Activity [29]: inactive | Activity [30]: Active | Activity [31]: 69% | Activity [32]: inactive | selectivity ratio [9]: 3.87 | Activity [33]: 32 µm | Activity [34]: Tde | Activity [35]: Active

CC(=O)[C@@H]1Cc2c(ccc3ccccc23)O1
CC50 [2]: 47 µM | CC50 [3]: 26 µM | CC50 [4]: 22 µM | selectivity ratio [8]: 1.8 | selectivity ratio [9]: 2.13

O=C(c1ccccc1)[C@H]1Oc2ccc3ccccc3c2[C@@H]1c1ccc(O)cc1
CC50 [2]: 115 µM | CC50 [3]: 77 µM | CC50 [4]: 81 µM | selectivity ratio [8]: 1.49 | selectivity ratio [9]: 1.42

CCC[C@H]1c2c(ccc3ccccc23)O[C@@H]1C(=O)c1ccccc1
CC50 [2]: 79 µM | CC50 [3]: 74 µM | CC50 [4]: 69 µM | selectivity ratio [8]: 1.07 | selectivity ratio [9]: 1.14

O=C(c1ccccc1)[C@H]1Oc2ccc3ccccc3c2[C@@H]1c1ccc(Br)cc1
CC50 [2]: 77 µM | CC50 [3]: 56 µM | CC50 [4]: 63 µM | selectivity ratio [8]: 1.37 | selectivity ratio [9]: 1.22
